Measurements taken from ChEMBL document CHEMBL1141248, “Filiasparosides A-D, cytotoxic steroidal saponins from the roots of Asparagus filicinus” (J Nat Prod, 2007).
Converted amounts (≈) assume the structure as drawn.

Key:
[1] = system: MCF7; experiment: Cytotoxicity against human MCF7 cells after 2 days; assay type: functional, cell-based; details: MCF7, 48 h
In short: (§1)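 Growth inhibition under continuous exposure for 2 days. Stock solutions were made in DMSO and kept at -70 °C, then diluted into culture medium to a final DMSO of ≤1% (v/v). EC50 was taken as the concentration giving 50% growth inhibition.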

[2] = system: A549; experiment: Cytotoxicity against human A549 cells after 2 days; assay type: functional, cell-based; details: A549, 48 h; in short: as §1

SMILES	EC50 [1] [µg/mL]	EC50 [2] [µg/mL]
C[C@H]1CC[C@@]2(OC1)O[C@H]1C[C@H]3[C@@H]4CC[C@@H]5C[C@@H](O[C@@H]6O[C@H](CO)[C@@H](O[C@@H]7O[C@@H](C)[C@H](O)[C@@H](O)[C@H]7O)[C@H](O)[C@H]6O[C@H]6OC[C@H](O)[C@@H](O)[C@@H]6O)CC[C@]5(C)[C@H]4CC[C@]3(C)[C@H]1[C@@H]2C	3 (≈ 3.5 µM)	2.3 (≈ 2.68 µM)
C[C@H]1CC[C@@]2(OC1)O[C@H]1C[C@H]3[C@@H]4CC[C@@H]5C[C@@H](O[C@@H]6O[C@H](CO)[C@@H](O[C@@H]7OC[C@@H](O)[C@H](O)[C@H]7O)[C@H](O)[C@H]6O)CC[C@]5(C)[C@H]4CC[C@]3(C)[C@H]1[C@@H]2C [ASPAFILIOSIDE A]	> 20	9.4 (≈ 13.2 µM)
COc1cc([C@@H]2c3cc4c(cc3[C@@H](O[C@@H]3O[C@@H]5CO[C@@H](C)O[C@H]5[C@H](O)[C@H]3O)[C@H]3COC(=O)[C@H]23)OCO4)cc(OC)c1O [ETOPOSIDE]	2.8 (≈ 4.76 µM)	0.8 (≈ 1.36 µM)
C[C@@H]1CC[C@@]2(OC1)O[C@H]1C[C@H]3[C@@H]4CC[C@H]5C[C@@H](O[C@@H]6O[C@H](CO[C@@H]7OC[C@H](O)[C@H](O)[C@H]7O)[C@@H](O[C@@H]7OC[C@@H](O)[C@H](O)[C@H]7O)[C@H](O)[C@H]6O)CC[C@]5(C)[C@H]4CC(=O)[C@]3(C)[C@H]1[C@@H]2C [FILIASPAROSIDE A]	11.2 (≈ 13.1 µM)	13.3 (≈ 15.5 µM)
C[C@@H]1CC[C@@]2(OC1)O[C@H]1C[C@H]3[C@@H]4CC[C@H]5C[C@@H](O[C@@H]6O[C@H](CO[C@@H]7OC[C@H](O)[C@H](O)[C@H]7O)[C@@H](O)[C@H](O)[C@H]6O)CC[C@]5(C)[C@H]4CC(=O)[C@]3(C)[C@H]1[C@@H]2C [FILIASPAROSIDE B]	16.8 (≈ 23.2 µM)	16.4 (≈ 22.6 µM)
C[C@H]1CC[C@@]2(OC1)O[C@H]1C[C@H]3[C@@H]4CC[C@@H]5C[C@@H](O[C@@H]6O[C@H](CO[C@@H]7OC[C@H](O)[C@H](O)[C@H]7O)[C@@H](O)[C@H](O)[C@H]6O)CC[C@]5(C)[C@H]4CC[C@]3(C)[C@H]1[C@@H]2C [FILIASPAROSIDE D]	10.3 (≈ 14.5 µM)	2.4 (≈ 3.38 µM)
